Rows were chosen to be rich in hits. Some 3.2% of all compounds tested hit in one or more screens of this group.
DAX1 inh-1: DAX1 (NR0B1) inhibition, primary screen; HEK293T StAR-luciferase reporter, SF-1/DAX-1 repression relief; inhibition, % at 6.8 µM; 370,000 compounds, 1.1% hits;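 active means inhibition above the mean over all tested compounds plus 3 SD, cut at about 3.6% in these data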;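 further: 0% = DAX-1 cells with DMSO and 100% = cells lacking DAX-1 with DMSO; higher inhibition means more luminescence from relief of DAX-1 repression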
NR2E3 ag-1: agonists of human nuclear receptor NR2E3 | GST-NR2E3/biotin-RetCOR TR-FRET, 1536-well | inhibition of corepressor binding, % at 4.78 µM | 320,000 compounds, 0.12% hits | AID 2300;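 active means percent inhibition above the cutoff of mean plus 3 SD of all tested compounds, set per screening campaign, cut at about 20% in these data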;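 further: 0% = DMSO wells and 100% = biotin wells as full block of FRET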
Target sequence (Q9Y5X4 whole entry, looked up): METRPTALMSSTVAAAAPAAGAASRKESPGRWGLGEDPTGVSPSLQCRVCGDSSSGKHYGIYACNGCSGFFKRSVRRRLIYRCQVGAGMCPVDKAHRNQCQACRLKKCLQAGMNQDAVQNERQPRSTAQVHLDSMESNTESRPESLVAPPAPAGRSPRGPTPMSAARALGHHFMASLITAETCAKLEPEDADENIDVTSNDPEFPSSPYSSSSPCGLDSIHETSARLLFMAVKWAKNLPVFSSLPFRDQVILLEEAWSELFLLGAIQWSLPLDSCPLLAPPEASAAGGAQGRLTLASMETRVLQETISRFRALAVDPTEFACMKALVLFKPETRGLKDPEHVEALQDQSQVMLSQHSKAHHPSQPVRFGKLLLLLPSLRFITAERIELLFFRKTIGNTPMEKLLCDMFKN
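Material: NR2E3–RetCOR corepressor complex | Quantity: 1.35 nM GST-tagged NR2E3 final | Schedule: 5 h at 4 °C | Replication: Singlicate compound wells | Reagent: RetCOR corepressor, biotinylated, 7 nM | Controls: Biotin wells as high control, 0.6% DMSO wells as low control | Signal: TR-FRET, Eu(K)-anti-GST donor, streptavidin-D2 acceptor, ex 340, em 617/671 nm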
NR2E3 ag-2: activates human NR2E3 receptor | Q9Y5X4 | CHO-S Gal4-NCOR/VP16-NR2E3 two-hybrid, luciferase | inhibition of corepressor binding, % at 3.98 µM | 360,000 compounds, 0.35% hits | AID 602229;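 active means inhibition above the mean of all tested compounds plus 3 SD, cut at about 70% in these data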;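 further: 0% = DMSO with NR2E3 transfected cells and 100% = cells lacking NR2E3 construct; higher means lower luciferase signal from less NR2E3 corepressor binding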
JMJD2C inh: inhibitors of human GASC-1 (JMJD2C) demethylase | Q9H3R0 | GST-JMJD2C(1-420) H3K9me3 demethylation, DELFIA europium | inhibition, % at 2.35 µM | 330,000 compounds, 0.069% hits | AID 2099;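 active means more than half of a compound's replicate wells show inhibition beyond 50%, single wells judged on their own value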;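 further: signal counts dimethyl H3K9 product captured on neutravidin plate; 0% = median of DMSO wells and 100% = 0.3 times that DMSO median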
Target sequence (Q9H3R0 1-420 limits assumed): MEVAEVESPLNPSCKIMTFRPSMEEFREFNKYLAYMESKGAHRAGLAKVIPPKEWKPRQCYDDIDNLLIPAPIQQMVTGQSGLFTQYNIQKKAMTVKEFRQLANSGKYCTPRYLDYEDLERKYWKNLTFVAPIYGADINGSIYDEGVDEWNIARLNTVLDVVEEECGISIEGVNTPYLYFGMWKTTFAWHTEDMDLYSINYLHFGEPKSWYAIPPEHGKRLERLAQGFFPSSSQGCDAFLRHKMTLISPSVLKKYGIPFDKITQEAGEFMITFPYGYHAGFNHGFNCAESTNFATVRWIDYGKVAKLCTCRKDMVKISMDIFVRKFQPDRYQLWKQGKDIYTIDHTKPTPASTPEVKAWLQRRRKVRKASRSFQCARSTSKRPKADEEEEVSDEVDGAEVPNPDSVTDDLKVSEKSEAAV
DAX1 inh-2: inhibitors of human orphan nuclear receptor DAX1 (NR0B1). P51843. 340,000 compounds, 0.99% hits. inhibition, % at 6.75 µM. HEK293 Gal4-DAX1 luciferase reporter, luminescence. AID 504766;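 active means inhibition above the mean over all tested compounds plus 3 SD, cut at about 4.2% in these data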;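 further: 0% = DAX1-transfected cells with DMSO and 100% = empty-vector control cells with DMSO; inhibition shows as a rise in luminescence from relieved DAX1 repression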
SMARCA2 act: activators of SMARCA2 function; MG213 cells, MMTV-luciferase reporter, dexamethasone, overnight; 370,000 compounds, 1% hits; activation, % at 9.1 µM; in the data active means activation above about 7.8%;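 further: 0% = vehicle wells and 100% = reference activator wells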
NR2E3 ag confirm: confirmation of human NR2E3 agonists; CHO-S mammalian two-hybrid NR2E3-NCOR, luciferase luminescence; inhibition, % at 3.98 µM; AID 624378; 2,300 compounds, 51% hits; shares compounds with NR2E3 ag-2;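 active means average inhibition above a cutoff equal to the mean inhibition of all tested compounds plus one SD, cut at about 70% in these data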;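 further: 0% = DMSO in NR2E3 cells and 100% = DMSO in cells lacking NR2E3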
VP16 counter: reduces GAL4-VP16 reporter signal in NR2E3 counterscreen; shares compounds with NR2E3 ag-2; CHO-S GAL4-VP16 luciferase reporter, luminescence; inhibition, % at 3.98 µM; 2,300 compounds, 29% hits;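 active means mean inhibition above a cutoff equal to the average over all tested compounds plus one standard deviation, cut at about 70% in these data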;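 further: luciferase from a UAS reporter driven by GAL4-VP16 transactivation; 0% = DMSO with VP16-transfected cells and 100% = DMSO with cells lacking VP16; higher means less reporter light so more repression of VP16 activity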
An asterisk follows results filed as active; i = inactive; x = no result shown.

SMILES | DAX1 inh-1 | NR2E3 ag-1 | NR2E3 ag-2 | JMJD2C inh | DAX1 inh-2 | SMARCA2 act | NR2E3 ag confirm | VP16 counter
O=[N+]([O-])c1ccc(NC(=S)NCCc2ccc(Cl)cc2)cc1 | -1.4 | 1.3 | 69.1 | 0.0 | -0.6 | -12.4 | 96.4* | 88.4*
C=CCn1c(C)csc1=Nc1ccc(C(C)=O)cc1 | 0.7 | 2.0 | -30.5 | 10.5 | 0.1 | 1.3 | x | x
Cc1ccc(-c2nc3n(n2)Cc2ccccc2-3)cc1 | 2.9 | 3.0 | -110.2 | 8.6 | -3.4 | 1.9 | x | x
O=C(NC1CCCC1)c1ccc2c(c1)S(=O)(=O)c1ccccc1C2=O | -0.5 | 2.5 | 17.4 | -4.9 | -1.1 | 0.7 | x | x
COc1ccc(S(=O)(=O)Nc2ccccc2C(=O)Nc2nc(-c3ccc(F)cc3)cs2)cc1OC | -1.2 | 0.2 | 58.8 | 16.6 | -2.0 | -8.1 | 97.1* | 83.4*
O=C(C1CCCN1S(=O)(=O)c1ccc(F)cc1)N1CCc2ccccc2C1 (stereo not given) | -0.7 | x | x | x | x | -5.0 | x | x
CC(NC(=O)c1cc(COc2ccc3ncccc3c2)on1)c1ccc(F)cc1 (stereo not given) | -3.1 | 1.0 | 85.5* | 3.9 | -4.2 | -6.3 | 96.4* | 88.0*
CCC(C)[C@H]1CNC(=S)N1CCc1cc(C(F)(F)F)cc(C(F)(F)F)c1 (stereo not given in full) | 0.0 | 1.6 | 47.8 | 2.2 | 0.0 | -0.4 | -3.6 | 16.8
COc1ccc(CC2(CO)CCN(CC3=Cc4cc(Cl)ccc4OC3)CC2)cc1 | -2.6 | 0.2 | 69.2 | -8.7 | -5.5 | -5.5 | 96.0* | 73.8*
CCOc1ccc(-c2c(=O)n(OCc3ccccn3)c3ccccc3[n+]2[O-])cc1 | -0.6 | -1.0 | -21.9 | 7.0 | 0.4 | 4.5 | x | x
Cc1ccc2c(c1C)-c1c(ccc(C)c1C)C(=O)C2=O | -1.3 | x | 60.4 | x | -0.3 | -5.6 | 47.5 | 24.0
O=[N+]([O-])c1cc(CN2CCN(c3ccccc3)CC2)c(O)c2ncccc12 | -2.5 | -1.1 | 83.3* | -20.9 | -2.1 | -1.8 | 74.1* | 20.0
Cc1ccnc(NC(=O)CSc2cc(=O)n(C)c3ccccc23)c1 | -0.9 | -1.6 | 66.6 | -3.0 | 0.2 | -1.5 | 89.2* | 20.4
Cc1ccc(NC(=O)c2c(C(F)(F)F)nn(C)c2SCc2cccc(C(F)(F)F)c2)cc1C | -1.5 | 1.6 | 49.0 | 3.4 | -1.0 | -5.6 | 55.2 | 43.8
Cc1ccc(-n2nc3c(=O)n(CCCC(=O)NCc4cccc(F)c4)nc(C)c3c2C)cc1 | -0.1 | -0.7 | 51.7 | 2.8 | -0.4 | 0.1 | 20.4 | 39.3
CCOC(=O)Cn1c(=O)c(-c2cc(Br)ccc2N)nc2ccccc21 | 0.6 | 0.6 | 75.6* | 1.8 | 0.9 | 1.4 | 80.1* | 68.1
CCOC(=O)c1cc(S(=O)(=O)Nc2cccc(OC)c2)cn1C | -0.9 | 0.4 | 53.9 | -1.0 | -1.0 | -5.0 | 25.1 | 28.1
CC(C)C(NC(=O)Cc1ccccc1)C(=O)N1CCN(c2cccc(Cl)c2)CC1 (stereo not given) | -5.6 | 0.2 | 62.6 | -2.1 | -2.0 | -4.9 | 64.6 | 41.6
COc1cccc(C2c3c(oc4ccccc4c3=O)C(=O)N2c2ccccn2)c1 (stereo not given) | 0.2 | -2.0 | -12.9 | -6.7 | 3.5 | -3.5 | x | x
O=c1cc(CSc2ccc(Cl)cc2)nc(-c2ccccn2)[nH]1 | -1.5 | -0.4 | 101.3* | -19.4 | -1.1 | -9.9 | 97.8* | 60.0
CCOc1ccc(C(=O)Nc2cnn(Cc3ccc(Cl)c(Cl)c3)c2)cc1 | 0.1 | -3.1 | 66.4 | i | -2.0 | -3.2 | 69.9 | 19.0
NNC(=S)NCCc1ccccc1 | -0.4 | -3.5 | 66.1 | -23.7 | -0.5 | -3.7 | -2.1 | -7.3
COc1ccc(NS(=O)(=O)c2ccc(N3CCCCC3)c(N)c2)cc1 | -6.0 | 0.9 | 92.0* | 5.5 | -1.2 | -5.0 | 95.1* | 85.6*
Cc1csc2c(=O)sc(NC(=O)c3ccco3)nc12 | -0.1 | -0.5 | 4.8 | -3.5 | 1.9 | 0.9 | x | x
N#C/C(=C\c1ccc(Sc2nc3ccccc3[nH]2)o1)c1ccccc1 | -1.9 | -2.1 | 73.5* | 4.3 | -1.7 | -3.1 | 82.1* | 55.7
SMILES | DAX1 inh-1 | NR2E3 ag-1 | NR2E3 ag-2 | JMJD2C inh | DAX1 inh-2 | SMARCA2 act | NR2E3 ag confirm | VP16 counter
O=[N+]([O-])c1ccc(N2CCN(C(=S)Nc3ccc(F)cc3F)CC2)cc1 | -0.2 | 1.1 | 74.1* | 10.7 | -1.3 | -3.8 | 72.7* | 61.8
O=C(CN1C(=O)c2ccccc2S1(=O)=O)c1ccc2c(c1)OCCCO2 | -2.7 | -0.2 | 97.4* | -7.3 | -9.9 | -9.2 | 93.9* | 89.0*
Nc1cc(S(=O)(=O)Nc2ccccc2Cl)ccc1N1CCCCC1 | -3.0 | x | 70.1* | 2.0 | -0.9 | -1.8 | 83.5* | 60.9
COc1ccc(S(=O)(=O)N2CCOC2CNC(=O)C(=O)NCc2ccc(F)cc2)cc1OC (stereo not given) | -1.0 | 2.4 | 48.9 | 0.2 | 0.1 | 1.2 | 9.9 | 11.8
CCOc1ccc(OCCC(=O)Nc2ccc(F)cc2C)cc1 | 0.6 | 1.8 | 49.7 | 41.0 | 3.7 | 0.3 | 14.7 | -25.0
C=CCOC(=O)c1[nH]c2c(c1C)C(=O)CC(c1cc(OC)c(OC)c(OC)c1)C2 (stereo not given) | x | 0.3 | 54.1 | -3.2 | -7.9 | x | 72.9* | 45.3
CCCC(=O)C1=C(O)C(C(=O)OC)C(C)(C)CC1=Nc1ccc(N)cc1 (stereo not given) | -0.7 | 0.2 | -1.5 | 3.0 | 1.9 | 1.7 | x | x
Cc1cccc(NC(=O)Nc2ccccc2C(=O)N2CCCC2)c1 | 0.0 | x | x | x | x | 0.8 | x | x
COc1ccc(NC2c3ccccc3C(=O)N2Cc2ccccc2Cl)cc1OC (stereo not given) | -0.6 | -0.8 | 69.2 | 71.9 | -0.7 | -4.4 | 71.2* | -7.8
COc1cc(C(C)=O)ccc1OCCCOc1cccc2cccnc12 | 0.1 | 3.6 | -25.1 | 5.9 | -1.2 | -1.2 | x | x
O=C(c1cccs1)n1ccc2ccc(-c3ccc4ccn(C(=O)c5cccs5)c4c3)cc21 | 0.6 | x | x | x | x | -1.4 | x | x
O=S(=O)(c1ccccc1C(F)(F)F)N1CCN(c2ncnc3sccc23)CC1 | -4.1 | x | 59.7 | -3.5 | -1.0 | -4.7 | 67.1 | 51.0
Cc1ccc2c(c1)C1CS(=O)(=O)N(Cc3ccccc3)CN1C2 (stereo not given) | 0.7 | x | x | x | x | -2.7 | x | x
Cc1cc(NC(=O)c2c(F)cccc2Cl)no1 | -0.1 | -1.4 | -13.4 | 7.9 | -1.5 | -0.3 | x | x

Assay outcomes as filed in PubChem BioAssay.
